Data taken from ChEMBL document CHEMBL3769305, “Glucose-functionalized amino-OPEs as biocompatible photosensitizers in PDT” (Eur J Med Chem, 2016).
Calls of active or inactive are those of the source. The calls are words filed in the database; no cut-off is given here.

Tests used:
[1] = Dark toxicity against human HaCaT cells assessed as cell survival at 3 uM incubated for 6 hrs measured after 24 hrs by MTT assay; format: cell-based; conditions: read-out: Survival
Procedure, shortened: (§1)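 Cells (HaCaT and HeLa in DMEM, HEp-2 in RPMI, each with 10% FBS, at 37 °C and 5% CO2) were treated at 60–70% confluence. The compound was added from a 10^-3 M DMSO stock in medium with 1% FBS (final DMSO <0.5%) at 3·10^-6 to 2.5·10^-5 M and kept in the dark (6 h per table footnote, 18 h per methods). After 24 h, MTT at 50 µg/mL for 4 h, read at 542 nm as % of control OD.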

HEp-2 [2] = assay: Induction of cell morphological changes in human Hep2 cells assessed as deep deformation of cell membrane at LD90 after 24 hrs by Hoechst 33258 staining-based phase contrast microscopy in presence of 1 to 2 J/Cm'2 UVA light; format: functional
[3] = Phototoxicity against human HaCaT cells incubated for 6 hrs followed by UV irradiation at 0.25 J/cm'2 measured after 24 hrs by MTT assay; format: cell-based; conditions: read-out: LD50
Procedure, shortened: (§2)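 Cultures at 60–70% confluence were loaded with the photosensitizer for 6 h in medium with 1% FBS and <0.5% DMSO. Medium was then replaced and cells were irradiated with UVA (300–400 nm, 15.9 W/m² at 10 cm), then washed and kept in complete medium for 24 h. Survival was read by MTT (50 µg/mL, 4 h, 542 nm) as % of untreated control OD.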

HeLa [4] = assay: Induction of cell morphological changes in human HeLa cells assessed as deep deformation of cell membrane at LD90 after 24 hrs by Hoechst 33258 staining-based phase contrast microscopy in presence of 1 to 2 J/Cm'2 UVA light; format: functional
HaCaT [5] = assay: Drug uptake in human HaCaT cells at 1 uM after 6 hrs by fluorescence microscopy; format: ADME, cell-based
Procedure, shortened: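 Cells on glass coverslips at 60–70% confluence were exposed to 1×10^-6 M compound in medium with 1% FBS (DMSO <0.5%) for 6 h at 37 °C. After two PBS washes they were imaged live under UV excitation (365 nm), with blue excitation (460–490 nm) also used. Untreated cells served as autofluorescence controls.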

HeLa [6] = assay: Induction of microtubule disruption in human HeLa cells assessed as appearance of extrapoles at LD50 after 24 hrs by immunofluorescence assay in presence of UVA light; format: cell-based
HaCaT [7] = assay: Induction of necrosis in human HaCaT cells at LD50 after 24 hrs by acridine orange/ethidium bromide staining-based assay in presence of 0.25 to 0.5 J/cm'2 UVA light; format: cell-based
[8] = Drug uptake in endoplasmic reticulum of human Hep2 cells at 1 uM after 6 hrs by ER-tracker dye-based fluorescence microscopy; format: ADME, cell-based; conditions: hep-2, 6 h
Procedure, shortened: (§3)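 Cells grown on glass coverslips were incubated with 1×10^-6 M photosensitizer for 6 h at 37 °C, washed twice in PBS and imaged live by fluorescence microscopy. Organelle probes (ER-Tracker, ex 374/em 430 nm; NBD-Golgi, ex 466/em 536 nm) were applied for 30 min at the supplier's concentrations, and their patterns were compared with the compound signal.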

HeLa [9] = assay: Phototoxicity against human HeLa cells assessed as cell lethality at 3 to 250 uM incubated for 6 hrs followed by UV irradiation at 2 J/cm'2 measured after 24 hrs by MTT assay; format: functional; procedure, shortened: as §2
HEp-2 [10] = assay: Induction of microtubule disruption in human Hep2 cells assessed as increase in altered metaphase at LD50 after 24 hrs by immunofluorescence assay in presence of UVA light; format: cell-based
HEp-2 [11] = assay: Phototoxicity against human Hep2 cells assessed as appearance of rounded cells at LD50 after 24 hrs by acridine orange/ethidium bromide staining-based assay in presence of 0.25 to 0.5 J/cm'2 UVA light; format: functional, cell-based
Procedure, shortened: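 Cells (HaCaT, HeLa in DMEM; HEp-2 in RPMI; 10% FBS) at 60–70% confluence were incubated 6 h with 3·10^-6 M photosensitizer (DMSO stock diluted in medium with 1% FBS, final DMSO <0.5%). Medium was replaced and cells were given 0.25 J/cm² UVA (300–400 nm). 24 h later, cells were stained live with 50 µg/ml AO plus 50 µg/ml EtBr in PBS. Within 15 min, 200 cells per condition were scored as living, rounded, apoptotic or necrotic.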

HeLa [12] = assay: Phototoxicity against human HeLa cells assessed as cell lethality at 3 to 250 uM incubated for 6 hrs followed by UV irradiation at 1 J/cm'2 measured after 24 hrs by MTT assay; format: functional; procedure, shortened: as §2
HEp-2 [13] = assay: Induction of cell morphological changes in human Hep2 cells assessed as cell detachment from substrate at 3 to 5 uM after 24 hrs by Hoechst 33258 staining-based phase contrast microscopy in presence of UVA light; format: functional
HeLa [14] = assay: Induction of microtubule disruption in human HeLa cells assessed as increase in altered metaphase at LD50 after 24 hrs by immunofluorescence assay in presence of UVA light; format: cell-based
HeLa [15] = assay: Phototoxicity against human HeLa cells incubated for 6 hrs followed by UV irradiation at 0.25 J/cm'2 measured after 24 hrs by MTT assay; format: functional; procedure, shortened: as §2
[16] = Phototoxicity against human Hep2 cells incubated for 6 hrs followed by UV irradiation at 0.25 J/cm'2 measured after 24 hrs by MTT assay; format: functional, HEp-2; procedure, shortened: as §2
HaCaT [17] = assay: Induction of cell morphological changes in human HaCaT cells assessed as deep deformation of cell membrane at LD90 after 24 hrs by Hoechst 33258 staining-based phase contrast microscopy in presence of 1 to 2 J/Cm'2 UVA light
[18] = Induction of microtubule disruption in human Hep2 cells assessed as abnormality in chromosome distribution at LD50 after 24 hrs by immunofluorescence assay in presence of UVA light; format: cell-based; conditions: HEp-2
HeLa [19] = assay: Induction of morphological changes in human HeLa cells assessed as nuclear retraction at LD50 after 24 hrs by Hoechst 33258 staining-based fluorescence microscopy in presence of UVA light; format: functional, cell-based
[20] = Drug uptake in golgi apparatus of human Hep2 cells at 1 uM after 6 hrs by NBD dye-based fluorescence microscopy; format: ADME, cell-based; conditions: hep-2, 6 h; procedure, shortened: as §3
HEp-2 [21] = assay: Induction of microtubule disruption in human Hep2 cells assessed as appearance of extrapoles at LD50 after 24 hrs by immunofluorescence assay in presence of UVA light; format: cell-based
[22] = Dark toxicity against human HeLa cells assessed as cell survival at 3 uM incubated for 6 hrs measured after 24 hrs by MTT assay; format: cell-based; conditions: read-out: Survival; procedure, shortened: as §1
[23] = Drug uptake in golgi apparatus of human HaCaT cells at 1 uM after 6 hrs by NBD dye-based fluorescence microscopy; format: ADME, cell-based; procedure, shortened: as §3
HEp-2 [24] = assay: Induction of cell morphological changes in human Hep2 cells assessed as cytoplasmic vacuolization at 3 to 5 uM after 24 hrs by Hoechst 33258 staining-based phase contrast microscopy in presence of UVA light; format: functional
HaCaT [25] = assay: Phototoxicity against human HaCaT cells assessed as cell lethality at 3 to 250 uM incubated for 6 hrs followed by UV irradiation at 1 J/cm'2 measured after 24 hrs by MTT assay; format: cell-based; procedure, shortened: as §2

With `COc1cc(C#Cc2ccc(C#CCO[C@@H]3O[C@H](CO)[C@@H](O)[C@H](O)[C@H]3O)cc2N(C)C)c(OC)cc1C#Cc1ccc(C#CCO[C@@H]2O[C@H](CO)[C@@H](O)[C@H](O)[C@H]2O)cc1N(C)C` the viability at 6 h, 3 µM [1] was 91.5%, the Activity (HEp-2 [2]) was “Active” and the CC50 at 24 h [3] was 3000 nM. The Activity (HeLa [4]) was “Active”, the Drug uptake (HaCaT [5]) was “Active” and the Activity (HeLa [6]) was “Active”. For the same compound, the Activity (HaCaT [7]) was “Toxic”, the Drug uptake [8] was “Active” and the mortality (HeLa [9]) was >50%. For the same compound, the Activity (HEp-2 [10]) was “Active”, the Activity (HEp-2 [11]) was “Active” and the mortality (HeLa [12]) was >50%. The Activity (HEp-2 [13]) was “Active”, the Activity (HeLa [14]) was “Active” and the LD50 (HeLa [15]) was 3 ×10⁻⁶ M. For the same compound, the LD50 [16] was 3 ×10⁻⁶ M, the Activity (HaCaT [17]) was “Toxic” and the Activity [18] was “Active”. The Activity (HeLa [19]) was “Active”, the Drug uptake [20] was “Active” and the Activity (HEp-2 [21]) was “Active”. The viability at 6 h, 3 µM [22] was 96.6%, the Drug uptake [23] was “Active” and the Activity (HEp-2 [24]) was “Active”. The mortality (HaCaT [25]) was > 50%.
In the case of `COc1cc(C#Cc2ccc(C#Cc3cc(OC)c(C#CCO[C@@H]4O[C@H](CO)[C@@H](O)[C@H](O)[C@H]4O)cc3OC)c(N(C)C)c2)c(OC)cc1C#CCO[C@@H]1O[C@H](CO)[C@@H](O)[C@H](O)[C@H]1O`, the viability at 6 h, 3 µM [1] is reported as 92.4%, the Activity (HEp-2 [2]) is reported as “Active” and the CC50 at 24 h [3] is reported as 3000 nM. The Activity (HeLa [4]) was “Active”, the Drug uptake (HaCaT [5]) was “Active” and the Activity (HeLa [6]) was “Active”. For the same compound, the Activity (HaCaT [7]) was “Toxic”, the Drug uptake [8] was “Active” and the mortality (HeLa [9]) was >50%. The Activity (HEp-2 [10]) was “Active”, the Activity (HEp-2 [11]) was “Active” and the mortality (HeLa [12]) was >50%. The Activity (HEp-2 [13]) was “Active”, the Activity (HeLa [14]) was “Active” and the LD50 (HeLa [15]) was 3 ×10⁻⁶ M. For the same compound, the LD50 [16] was 3 ×10⁻⁶ M, the Activity (HaCaT [17]) was “Toxic” and the Activity [18] was “Active”. For the same compound, the Activity (HeLa [19]) was “Active”, the Drug uptake [20] was “Active” and the Activity (HEp-2 [21]) was “Active”. For the same compound, the viability at 6 h, 3 µM [22] was 96.4%, the Drug uptake [23] was “Active” and the Activity (HEp-2 [24]) was “Active”. For the same compound, the mortality (HaCaT [25]) was > 50%.
